Consider twelve compounds from PMC3954946 (Journal of medicinal chemistry, 2013).

For one data set, the system named is HCV genotype 1 (GT-1). The note with it: triple combination with Peg-IFN/RBV, genotype-1 naive patients; cited from earlier work.
Data set [1] concerns HCV GT-1b Con1 subgenomic replicon. The data set can be described thus: Stable HCV GT-1b Con1 subgenomic replicon assay. In kind it is cell-based, Hepatitis C virus.
Data set [2] shares this test system. The conditions noted are these: genotype not given; cited from earlier work.
The subject of data set [3] is HCV GT-1a H77 subgenomic replicon. Kind of data set: Stable HCV GT-1a H77 subgenomic replicon assay. In kind it is cell-based, Hepatitis C virus. The note with it: for Plasma Shift fold: EC50 with 40% human serum vs without, GT-1a and GT-1b. (In general: Replicon systems follow genome replication, usually without infectious particles.)
Data set [4] concerns GT-1b Con1 transient replicon with NS5B clinical isolates. The data set can be described thus: Transient HCV replicon assay, panel of GT-1b NS5B clinical isolates. Format: cell-based. The note with it: Hepatitis C virus, GT1B, read-out: mean EC50, GT 1b panel, geometric mean.
The nature of the next data set: Pharmacokinetics in dog. In kind it is in vivo, Male beagle dogs. The note with it: male, beagle, plasma, po. In short, it runs like this: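 Male beagle dogs with free access to food and water received a single oral dose of test compound by gavage in 2% Klucel LF in water. Blood was collected into EDTA tubes at typically 0.25, 0.5, 1, 2, 4, 6, 8 and 24 h post-dose. Plasma concentrations were measured by LC/MS/MS after protein precipitation with acetonitrile.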

Another data set in a line: Pharmacokinetics in rat. In kind it is in vivo, Male Wistar/Han (CRL:WI) rats. The conditions noted are these: male, Wistar/Han (CRL:WI), plasma, po.

Molecules are shown by their SMILES.

Turning to `CC(C)(C)NC(=O)N[C@H](C(=O)N1C[C@H]2[C@@H]([C@H]1C(=O)NC(CC1CCC1)C(=O)C(N)=O)C2(C)C)C(C)(C)C` (stereo partly drawn) [Boceprevir], the SVR rates with HCV genotype 1 (GT-1) is given as not above 68%.

Consider `COc1c(/C=C/c2ccc(NS(C)(=O)=O)cc2)cc(-c2cc(F)c[nH]c2=O)cc1C(C)(C)C` [Compound 7, reference compound], for which the EC50 in data set [1] (Hepatitis C virus, GT1B, read-out: GT-1b EC50) worked out at 3 nM; in data set [3] (Hepatitis C virus, GT1A, read-out: GT-1a EC50) it was 8 nM. Further, the “activity in the HCV subgenomic replicon assay” value in data set [2] was “single digit nM”.

Take `CC(C)(C)c1cc(-c2cc(F)c[nH]c2=O)c2ncc(-c3ccc(NS(C)(=O)=O)cc3)cc2c1` [Compound 34]: in data set [3] (desmethoxy analog vs 33, replicon GT-1a and GT-1b), the drop in activity is listed as 4-to 6 fold.

Consider `COc1c(C(C)(C)C)cc(-n2ccc(=O)[nH]c2=O)c2ncc(-c3ccc(NS(C)(=O)=O)cc3)cc12` [Compound 35, N-[4-[6-tert-Butyl-8-(2,4-dioxopyrimidin-1-yl)-5-methoxy-3-quinolyl]phenyl] methanesulfonamide], for which the “Plasma Shift fold” value in data set [3] is reported as 1.7–2.2 fold.

`COc1c(C(C)(C)C)cc(-n2ccc(=O)[nH]c2=O)c2ccc(-c3ccc(NS(C)(=O)=O)cc3)cc12` [Compound 36, N-[4-[7-tert-Butyl-5-(2,4-dioxopyrimidin-1-yl)-8-methoxy-2-naphthyl]phenyl] methanesulfonamide]: the “increase in potency against both genotypes with respect to quinoline 35” value in data set [3] (replicon GT-1a and GT-1b) is listed as 2- to 3 fold.

With `COc1c(C(C)(C)C)cc(-c2ccc[nH]c2=O)c2ncc(-c3ccc(NS(C)(=O)=O)cc3)cc12` [Compound 39, N-[4-[6-tert-Butyl-5-methoxy-8-(2-oxo-1H-pyridin-3-yl)-3-quinolyl]phenyl] methanesulfonamide], the “Plasma Shift fold” value in data set [3] was 0.8–3.5 fold.

Consider `COc1ccc(-c2cc(C(C)(C)C)c(OC)c3cc(-c4ccc(NS(C)(=O)=O)cc4)cnc23)c(=O)[nH]1` [Compound 41, N-[4-[6-tert-Butyl-5-methoxy-8-(6-methoxy-2-oxo-1H-pyridin-3-yl)-3-quinolyl]phenyl] methanesulfonamide], for which the EC50 in data set [4] was 0.26 nM. Further, the concentration at 8 h stood at 1950 nM in “Pharmacokinetics in dog” and 1220 nM in “Pharmacokinetics in rat”. Also, the “improvement in the 40% HS replicon assay” value in data set [3] (vs lead compound 7) came to 6 fold.

For the compound `COc1c(C(C)(C)C)cc(N2CCCNC2=O)c2ncc(-c3ccc(NS(C)(=O)=O)cc3)cc12` [Compound 43], the “decrease in potency against GT-1b” value in data set [1] (vs dihydrouracil 42) turned out to be 6 fold. Moreover, the “decrease in potency against GT-1a” value in data set [3] (vs dihydrouracil 42) came to 14 fold.

Take `COc1c(C(C)(C)C)cc(-c2cn(C)c(=O)[nH]c2=O)c2ncc(-c3ccc(NS(C)(=O)=O)cc3)cc12` [Compound 44]: the “increase in potency against both genotypes with respect to quinoline 35” value in data set [3] (replicon GT-1a and GT-1b) was ~ 2 fold.

With `COc1ccc(-c2cc(C(C)(C)C)c(OC)c3cc(N4CC[C@H](CNS(C)(=O)=O)C4)cnc23)c(=O)[nH]1` [Compound 50, N-[[(3S)-1-[6-tert-butyl-5-methoxy-8-(6-methoxy-2-oxo-1H-pyridin-3-yl)-3-quinolyl]pyrrolidin-3-yl]methyl]methanesulfonamide], the concentration at 8 h in “Pharmacokinetics in rat” was found to be 3500 nM.

Take `COc1c(C2(C(F)F)CC2)cc(-n2ccc(=O)[nH]c2=O)c2ncc(-c3ccc(NS(C)(=O)=O)cc3)cc12` [Compound 53, N-[4-[6-[1-(Difluoromethyl)cyclopropyl]-8-(2,4-dioxopyrimidin-1-yl)-5-methoxy-3-quinolyl]phenyl]methanesulfonamide]: the “improvement in potency with respect to compounds 51 and 52” value in data set [3] (replicon GT-1a and GT-1b) is given as 3- to 9 fold.

Turning to `CCC[C@H](NC(=O)[C@@H]1[C@H]2CCC[C@H]2CN1C(=O)[C@@H](NC(=O)[C@@H](NC(=O)c1cnccn1)C1CCCCC1)C(C)(C)C)C(=O)C(=O)NC1CC1` [Telaprevir], in the data set on HCV genotype 1 (GT-1), the SVR rates result was “up to 75%”.

What is called EC50 is the concentration needed to bring the measured effect to its halfway point.
